Data as given in paper PMC11223228 (ACS Omega, 2024).

Target: T1, EhPSP (Entamoeba histolytica, UniProt N9V397)
T1 sequence (N9V397 1-205): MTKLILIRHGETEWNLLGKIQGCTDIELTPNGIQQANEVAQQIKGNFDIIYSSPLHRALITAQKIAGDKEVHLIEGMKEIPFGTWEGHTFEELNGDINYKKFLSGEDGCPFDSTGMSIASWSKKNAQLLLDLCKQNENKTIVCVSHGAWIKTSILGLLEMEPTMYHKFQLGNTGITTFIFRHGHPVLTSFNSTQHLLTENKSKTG
Experiment: In vitro enzyme inhibition assay of EhPSP phosphatase activity
Type: biochemical
Conditions: for inhibition of enzymatic activity (in words): 21 compounds tested
Outline: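 Recombinant C-terminal 6X-His EhPSP, expressed in E. coli BL21 (DE3) and purified by Ni-NTA then size exclusion. Reaction in 50 mM HEPES-NaOH pH 8.0, 1 mM DTT, 1 mM EDTA, 25 μg enzyme. Compound preincubated 10 min RT, then OPLS added and run 2−5 min RT. Stopped with malachite green, A630 of released phosphate. % inhibition vs no-compound control, IC50 from log-concentration curve.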

SMILES	inhibition of enzymatic activity (in words)	IC50 (IC50, OPLS 2.0 mM, compound 20 nM to 500 μM) [µM]
O=S(=O)(O)c1ccc2c(S(=O)(=O)O)cccc2c1 [AE-562/12222184, 1,6-naphthalenedisulfonic acid]	displayed the inhibition of enzymatic activity	
Cc1nc2ccc(CN(C)c3ccc(C(=O)N[C@@H](CCC(=O)O)C(=O)O)s3)cc2c(=O)[nH]1 [Raltitrexed, (2S)-2-[[5-[methyl-[(2-methyl-4-oxo-3H-quinazolin-6-yl)methyl]amino]thiophene-2-carbonyl]amino]pentanedioic acid]	displayed the inhibition of enzymatic activity	~368
